# The list is not random: actives were taken first. Their share in the collection is about 3.4%.
# Runt-CBFb FRET – inhibitors of RUNX1 Runt–CBFb binding, primary screen, biochemical, FRET, Cerulean-Runt, Venus-CBFb, uHTS | Runt-related transcription factor 1 (Homo sapiens) + Core-binding factor subunit beta … | Cerulean-Runt/Venus-CBFb FRET ratio 530/480, 1 h | 0.46% of 220,000 active | inhibition, % at 20 µM;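 active = inhibition over about 50% at 20 µM in the single-dose screen, limit read from the data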
#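 System: Cerulean-labeled Runt domain protein | Quantity: 100 nM of each labeled protein | Schedule: 1 h compound exposure, room temperature | Detection: Fluorescence energy transfer, 422 nm excitation, 530/480 nm emission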
# PHOSPHO1 inh – PubChem AID 1565. Phosphoethanolamine/phosphocholine phosphatase (Homo sapiens), Q8TCT1. recombinant PHOSPHO1, absorbance phosphatase assay. inhibition, % at 13.3 µM. 1.1% of 290,000 active; in the data active = inhibition above about 60%
# Target sequence (Q8TCT1 whole entry, looked up): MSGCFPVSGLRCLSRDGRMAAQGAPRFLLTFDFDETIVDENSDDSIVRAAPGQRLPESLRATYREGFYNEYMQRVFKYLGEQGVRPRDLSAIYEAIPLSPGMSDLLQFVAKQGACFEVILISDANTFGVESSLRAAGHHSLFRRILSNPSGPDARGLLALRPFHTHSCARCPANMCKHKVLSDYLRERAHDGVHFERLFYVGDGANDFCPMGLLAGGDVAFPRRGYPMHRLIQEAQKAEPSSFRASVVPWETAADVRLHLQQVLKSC
# Wee1 degr inh – Wee1 degradation inhibitors, primary screen, cell-based, HeLa, Wee1K328M-luciferase, luminescence | reporter increase, % at 5 µM | 1.2% of 220,000 active | Wee1-like protein kinase (Homo sapiens), P30291 | HeLa Luc-Wee1K328M stability; 100% = proteasome inhibitor MG132 effect;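 active = activation above the mean of all tested compounds plus 3 SD, set per screening run, cut at about 8.8% in these data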;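 note: cells exposed to compound for 20 h before luminescence read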
# RanGTP-Imp inh – inhibitors of RanGTP-importin-beta interaction, primary screen, biochemical, FRET, CFP-Ran, YFP-importin-beta, homogeneous; cell-free CFP-Ran/YFP-importin-beta FRET ratio; Ran GTPase (GTP-bound) - importin-beta complex; AID 2216, 2009; inhibition, % (no concentration beside the values); 1.1% of 300,000 active;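 active = more than half of the replicate wells show a fall in the fluorescence ratio signal beyond about 16%, limit read from the data, passing the limit was not always enough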
# Efa HMGR inh – inhibitors of E. faecalis class II HMGR, primary screen, biochemical, Enterococcus faecalis; HMG-CoA reductase (Enterococcus faecalis, mvaE); purified E. faecalis HMGR, NADPH absorbance 340 nm kinetic; AID 1066, 2008; inhibition, % at 10 µM; 0.41% of 190,000 active;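 active = inhibition above a set limit, the median over all tested compounds plus 3 SD, cut at about 9.5% in these data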;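 note: enzyme runs in reverse so mevalonate oxidation gives rising NADPH absorbance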
# Runt-SMMHC FRET – inhibitors of RUNX1 Runt–CBFb-SMMHC binding, primary screen, biochemical, FRET, Cerulean-Runt, Venus-CBFb-SMMHC, uHTS; Runt-related transcription factor 1 (Homo sapiens) + Core-binding factor subunit beta …; Cerulean-Runt/Venus-CBFb-SMMHC FRET ratio 530/480, 1 h; inhibition, % at 20 µM; 0.74% of 220,000 active; AID 1434, 2008;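 active = mean inhibition across duplicate retests at 20 µM reaching about 50%, limit read from the data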;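 note: inhibitors lower the FRET ratio by blocking Runt binding to CBFb-SMMHC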
# Runt-CBFb TRFRET – inhibitors of RUNX1 Runt–CBFb binding, biochemical, TR-FRET; TR-FRET RUNX1 Runt domain-CBFb binding; 20% of 480 active; shares compounds with Runt-CBFb FRET; inhibition, % at 20 µM; in the data active = inhibition above about 40%
# Numbers stand for hits; . = inactive; ? = inconclusive; / = no result given.
SMILES,Runt-CBFb FRET,PHOSPHO1 inh,Wee1 degr inh,RanGTP-Imp inh,Efa HMGR inh,Runt-SMMHC FRET,Runt-CBFb TRFRET
COc1ccc2ccccc2c1C(O)c1nccn1C (centres undefined),55,.,.,.,.,115,.
CCOC(=O)N1CCN(C(=O)COC(=O)c2ccccc2NCCO)CC1,/,/,/,.,/,/,/
O=C(Nc1ccc(Cl)c(-c2nc3ccccc3[nH]2)c1)c1ccc2c(c1)OCO2,64.9,.,.,.,.,.,.
O=[N+]([O-])c1cc([N+](=O)[O-])c2cc(-c3cccnc3)[nH]c2c1,/,/,/,.,/,/,/
Nc1cccnc1Sc1ccc([N+](=O)[O-])cn1,54,.,.,.,.,.,.
COc1ccc(-n2nnnc2Sc2ccc(S(=O)(=O)N3CCOCC3)cn2)cc1,57.1,85.4,/,.,/,.,.
Cc1ccc(NC(=S)C2=C(O)c3sccc3N(C)S2(=O)=O)cc1,65,76,.,81,.,73,.
COc1ccc(CN2CCC(n3nccc3NC(=O)C3CC3)CC2)cc1O,/,.,/,.,/,/,/
O=C(O)C[C@@H](CNC(=O)COc1ccc2ccc(=O)oc2c1)c1ccc(Cl)cc1,/,.,/,.,/,/,/
CCCCOC(=O)Nc1ccccc1C(N)=O,51.0,.,.,?,.,.,.
CCCCC(=O)NNC(=S)NC(=O)c1ccc([N+](=O)[O-])cc1,53.6,60.6,.,.,.,.,.
CCC(C)(C)n1nnnc1C(c1ccc2ncccc2c1)N1CCN(c2ccc(O)cc2)CC1 (centres undefined),54,.,.,.,/,.,.
CCCCc1cc(=O)oc2c(CN(C)C)c(O)c(Cl)cc12,74.7,.,.,/,.,156.0,.
CC(C)NC(=O)c1cccc(Cn2cc(Cl)cn2)c1,54,.,.,.,.,.,.
NS(=O)(=O)c1cc(C(=O)OCC(=O)Nc2ccc(N3CCCCC3)cc2)ccc1Cl,81.4,.,.,.,/,.,.
O=C(c1ccccc1)c1ccccc1N1C(=O)C=CC1=O,64.4,.,.,.,/,69.9,.
COc1cccc(NC(=O)c2ccc(-c3ccccc3[N+](=O)[O-])o2)c1,.,.,.,?,.,.,/
Fc1ccc(CSc2ncnc3ccccc23)cc1,.,.,.,.,.,.,/
COC(=O)[C@H](CCSC)NC(=O)[C@@H](Cc1cnc[nH]1)NC(=O)OCc1ccccc1,/,.,/,.,/,/,/
O=C(NC1CC(=O)c2sccc21)c1ccc(Cl)cc1Cl (centres undefined),.,.,.,.,.,.,/
COc1cccc(C2C(C(=O)Nc3nc4ccccc4s3)=C(C)NC3=C2C(=O)CC(C)(C)C3)c1OC (centres undefined),53.6,.,.,69.3,.,81.6,.
O=C(Cn1c(-c2cscn2)nc2ccccc21)Nc1cc(F)ccc1F,.,.,.,.,.,.,/
O=C(NNC1=C(C(=O)C(F)(F)F)CCC1)c1ccc(Cl)cc1,77.2,.,.,.,.,.,.
COCC1CCCCN1C(=O)c1ccc2nc(Cc3ccc(OC)c(OC)c3)oc2c1 (centres undefined),/,.,/,.,/,/,/
O=C(Nc1ccccc1C(=O)O)c1cc(S(=O)(=O)Nc2cccc(F)c2)ccc1Cl,/,.,/,.,/,/,/
N#CCc1ccc(OC(=O)c2cnccc2C(F)(F)F)cc1,/,.,/,.,/,/,/
S=C1CSc2ccccc2N1,52.9,.,.,.,.,.,.
COC(=O)c1ccccc1N(C)S(=O)(=O)c1cc2c3c(c1)CCC(=O)N3CCC2,/,/,/,.,/,/,/
